According to ChEMBL document CHEMBL1124071, “New human renin inhibitors containing an unnatural amino acid, norstatine” (J Med Chem, 1988):

Legend:
Renin [1] = molecular target: T1, Renin (Rattus norvegicus, UniProt P08424); test: Inhibitory concentration was measured against plasma renin from rat
T1 sequence (P08424 whole entry): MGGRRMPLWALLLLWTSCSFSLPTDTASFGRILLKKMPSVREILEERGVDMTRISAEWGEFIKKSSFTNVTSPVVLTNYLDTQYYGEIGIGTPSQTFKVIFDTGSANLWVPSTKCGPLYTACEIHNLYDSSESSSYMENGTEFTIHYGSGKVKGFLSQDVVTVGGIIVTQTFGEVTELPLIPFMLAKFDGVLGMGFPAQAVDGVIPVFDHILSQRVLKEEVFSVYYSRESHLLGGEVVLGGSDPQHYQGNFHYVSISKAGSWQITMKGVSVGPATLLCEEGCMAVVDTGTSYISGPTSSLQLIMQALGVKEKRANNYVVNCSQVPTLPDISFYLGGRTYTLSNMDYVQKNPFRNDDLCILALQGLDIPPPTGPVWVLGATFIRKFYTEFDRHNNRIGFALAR

Renin [2] = molecular target: T2, Renin (Homo sapiens, UniProt P00797); test: Inhibitory concentration against human renin
T2 sequence (P00797 whole entry): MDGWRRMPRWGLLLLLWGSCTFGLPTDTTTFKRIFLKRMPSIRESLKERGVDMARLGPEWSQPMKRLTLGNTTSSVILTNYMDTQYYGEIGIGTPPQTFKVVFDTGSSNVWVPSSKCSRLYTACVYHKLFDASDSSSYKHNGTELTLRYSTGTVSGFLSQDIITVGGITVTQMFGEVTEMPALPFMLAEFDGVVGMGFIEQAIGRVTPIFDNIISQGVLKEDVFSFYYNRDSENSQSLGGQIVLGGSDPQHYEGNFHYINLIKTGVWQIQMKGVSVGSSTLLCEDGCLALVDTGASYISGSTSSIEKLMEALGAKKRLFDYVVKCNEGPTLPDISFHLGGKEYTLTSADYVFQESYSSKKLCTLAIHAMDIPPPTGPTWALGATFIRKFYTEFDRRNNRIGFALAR

Renin [3] = molecular target: T2, Renin; test: Inhibitory concentration was measured against plasma renin from human; type: cell-free
How it was run: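 Human plasma containing EDTA-2Na (14 mM) and neomycin sulfate (0.3%) was mixed with 0.5 M phosphate buffer pH 7.0, Phe-Ala-Pro and inhibitor in DMSO. Incubation ran 60 min at 37 °C, then angiotensin I generated was quantified by radioimmunoassay. IC50 refers to inhibition of plasma renin activity.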

Renin (Canis familiaris) = test: Inhibitory concentration was measured against plasma renin from dog

Structure (SMILES)	IC50 (Renin [1]) [nM]	IC50 (Renin [2]) [nM]	IC50 (Renin [3]) [nM]	IC50 (Renin (Canis familiaris)) [nM]
CC(C)CC(NC(=O)C(Cc1c[nH]cn1)NC(=O)C(CC(=O)N1CCOCC1)Cc1cccc2ccccc12)C(O)C(=O)NC(C)C (stereo not given)	4400	130	130	1100
CC(C)CC(NC(=O)C(Cc1cnc[nH]1)NC(=O)C(CC(=O)N1CCOCC1)Cc1cccc2ccccc12)C(O)CC(=O)OC(C)C (stereo not given)	> 100000	180	66	350
COC(=O)[C@@H](O)C(CC(C)C)NC(=O)C(Cc1c[nH]cn1)NC(=O)C(CC(=O)NCCc1ccccc1)Cc1cccc2ccccc12 (single isomer, unassigned; (+))		1300		
COC(=O)[C@H](O)C(CC(C)C)NC(=O)C(Cc1cnc[nH]1)NC(=O)C(CC(=O)NCCc1ccccc1)Cc1cccc2ccccc12 (single isomer, unassigned; (+))		31	77	

Other lines, results leading:

IC50 (Renin [1]) [nM]	IC50 (Renin [2]) [nM]	IC50 (Renin [3]) [nM]	IC50 (Renin (Canis familiaris)) [nM]	Structure (SMILES)
> 100000	78	25	640	COC(=O)C(O)C(CC(C)C)NC(=O)C(Cc1c[nH]cn1)NC(=O)C(CC(=O)N(C)C)Cc1cccc2ccccc12 (stereo not given)
> 100000	78	90	2100	COC(=O)C(O)C(CC(C)C)NC(=O)C(Cc1c[nH]cn1)NC(=O)C(CC(=O)NCCc1ccccc1)Cc1cccc2ccccc12 (stereo in doubt)
	> 100000			COC(=O)C(O)C(CC(C)C)NC(=O)C(Cc1c[nH]cn1)NC(=O)C(CC(=O)NCCc1ccccc1)Cc1cccc2ccccc12 (stereo in doubt; 12)
